Active and inactive are the calls of the source. The rule behind the calls is not given here.
Key:
[1] = test system: LNCaP C4-2; test: Cytotoxicity against human C4-2 cells assessed as reduction in cell viability measured after 72 hrs by methylene blue staining based assay; type: functional; details: LNCaP C4-2, 72 h
Summary of the method: (§1)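 Methylene blue survival assay. Prostate cancer cells in RPMI with 10% FBS were seeded at 2000–3500 cells/well and exposed to a concentration series for 72 h. Cells were then methanol-fixed, stained with 1% methylene blue in 10 mM borate for 1 h, washed, and the dye dissolved in ethanol/0.1 M HCl (1:1). OD650nm was read. IC50 came from fitted dose–response curves; three independent experiments.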

[2] = test system: PC-3; test: Cytotoxicity against human PC3 cells assessed as reduction in cell viability measured after 72 hrs by methylene blue staining based assay; type: functional; details: PC-3, 72 h; summary of the method: as §1
[3] = test system: PC-3; test: Cytotoxicity against human PC3 cells assessed as reduction in cell viability by MTT assay; type: functional, cell-based
[4] = test system: LNCaP C4-2; test: Down regulation of CIAP2 expression in human C4-2 cells by Western blot analysis; type: functional, cell-based
[5] = test system: LNCaP C4-2; test: Cytotoxicity against human C4-2 cells transfected with pcDNA3.1 assessed as reduction in cell viability measured after 72 hrs by methylene blue staining based assay; type: functional; details: LNCaP C4-2, 72 h; summary of the method: as §1
[6] = test system: LNCaP C4-2; test: Induction of apoptosis in human C4-2 cells assessed as increase in cleavage of caspase-3 by Western blot analysis; type: functional, cell-based
Summary of the method: (§2)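 C4-2 or PC-3 cells were treated at a range of concentrations, and cleaved caspase 3 was measured by Western blot. Quantification was from three independent experiments.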

[7] = Toxicity in NSG mouse xenografted in human PC3 cells assessed as effect on stomach weight at 100 mg/kg, po administered via gavage every other day for 10 times and measured post last dose; type: organism-based, PC-3; details: in vivo
Summary of the method: (§3)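 PC-3 cells (3 × 10^6, in media) implanted in hind flanks of 6-week-old male NSG mice. Once tumors reached ~100 mm3, mice were randomized into two groups of 5. Vehicle (90% corn oil/10% DMSO) or 100 mg/kg was given by oral gavage every other day for ten doses. Body weight and tumor size were measured every 2 days. At sacrifice, tumors were excised for survivin Western blot and staining, and major organs were wet-weighed.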

[8] = test system: LNCaP C4-2; test: Down regulation of survivin expression in human C4-2 cells by Western blot analysis; type: functional, cell-based
[9] = test system: LNCaP C4-2; test: Cytotoxicity against human C4-2 cells transfected with HA-tagged survivin assessed as reduction in cell viability measured after 72 hrs by methylene blue staining based assay; type: functional; details: LNCaP C4-2, 72 h
[10] = test system: PC-3; test: Antitumor activity against human PC3 cells xenografted in NSG mouse assessed as suppression of tumor growth at 100 mg/kg, po administered via gavage every other day for 10 times and measured every 2 days during compound dosing; type: functional, organism-based; summary of the method: as §3
[11] = test system: PC-3; test: Down regulation of XIAP expression in human PC3 cells by Western blot analysis; type: functional, cell-based
[12] = test system: PC-3; test: Antitumor activity against human PC3 cells xenografted in NSG mouse assessed as reduction in tumor size at 100 mg/kg, po administered via gavage every other day for 10 times and measured post last dose; type: functional, organism-based; summary of the method: as §3
[13] = Toxicity in NSG mouse xenografted in human PC3 cells assessed as effect on kidney weight at 100 mg/kg, po administered via gavage every other day for 10 times and measured post last dose; type: organism-based, PC-3; details: in vivo; summary of the method: as §3
[14] = molecular target: Baculoviral IAP repeat-containing protein 5 (Homo sapiens) (UniProt O15392); test: Inhibition of survivin homodimerization in human C4-2 cells assessed as increase in survivin degradation in presence of proteasome inhibitor MG132 by Western blot analysis; type: cell-based; details: LNCaP C4-2
Sequence of Baculoviral IAP repeat-containing protein 5 (Homo sapiens) (O15392 whole entry): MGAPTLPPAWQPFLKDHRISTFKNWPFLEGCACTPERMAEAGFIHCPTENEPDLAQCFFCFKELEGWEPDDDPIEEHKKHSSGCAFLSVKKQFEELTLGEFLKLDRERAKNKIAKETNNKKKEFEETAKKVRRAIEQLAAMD
Summary of the method: (§4)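 Cells were pretreated for 1 h with proteasome inhibitor MG132 or bortezomib before compound treatment. Survivin was then assessed by Western blot with actin loading control, quantified from three independent experiments.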

[15] = test system: LNCaP C4-2; test: Down regulation of CIAP1 expression in human C4-2 cells by Western blot analysis; type: functional, cell-based
[16] = Toxicity in NSG mouse xenografted in human PC3 cells assessed as effect on liver weight at 100 mg/kg, po administered via gavage every other day for 10 times and measured post last dose; type: organism-based, PC-3; details: in vivo; summary of the method: as §3
[17] = test system: DU-145; test: Effect on basal SEAP reporter activity in human DU145 cells measured after 24 hrs by mammalian two hybrid assay; type: ADME, cell-based; details: du-145, 24 h
Summary of the method: (§5)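 Mammalian two-hybrid assay in DU145 cells seeded at 1 × 10^5/well, cultured 24 h, then transfected with GAL4-DBD (pBIND) and VP16 (pACT) fusions plus pGSEAP reporter and a firefly luciferase plasmid. Survivin–survivin or p53–large T antigen pairs were used; vector served as control. Two days later, cells were treated for 24 h. SEAP was measured by chemiluminescence and normalized using luciferase for transfection efficiency.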

[18] = test system: LNCaP C4-2; test: Down regulation of XIAP expression in human C4-2 cells by Western blot analysis; type: functional, cell-based
[19] = molecular target: Baculoviral IAP repeat-containing protein 5 (Homo sapiens) (UniProt O15392); test: Inhibition of survivin homodimerization in human C4-2 cells assessed as increase in survivin degradation in presence of proteasome inhibitor bortezomib by Western blot analysis; type: cell-based; details: LNCaP C4-2; summary of the method: as §4
[20] = test system: PC-3; test: Down regulation of CIAP1 expression in human PC3 cells by Western blot analysis; type: functional, cell-based
[21] = molecular target: Baculoviral IAP repeat-containing protein 5 (Homo sapiens) (UniProt O15392); test: Inhibition of survivin homodimerization in human PC3 cells assessed as increase in survivin degradation by measuring survivin half life at 10 uM incubated up to 6 hrs in presence of cycloheximide by Western blot analysis (reference value: 2.3 hrs); details: PC-3
[22] = test system: PC-3; test: Induction of apoptosis in human PC3 cells assessed as increase in cleavage of caspase-3 by Western blot analysis; type: functional, cell-based; summary of the method: as §2
[23] = molecular target: Baculoviral IAP repeat-containing protein 5 (Homo sapiens) (UniProt O15392); test: Inhibition of survivin homodimerization in human C4-2 cells assessed as increase in survivin degradation by measuring survivin half life at 10 uM incubated up to 6 hrs in presence of cycloheximide by Western blot analysis (reference value: 2.2 hrs); type: cell-based; details: LNCaP C4-2
Summary of the method: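 C4-2 or PC-3 cells were pretreated with 10 μM cycloheximide for 1 h, then chased with or without 10 μM compound, or with DMSO, for 0–6 h. Remaining survivin was measured by Western blot with actin as loading control. Band densities were quantified from three independent experiments to derive half-life.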

[24] = test system: PC-3; test: Down regulation of survivin expression in human PC3 cells by Western blot analysis; type: functional, cell-based
[25] = test system: LNCaP C4-2; test: Induction of apoptosis in human C4-2 cells at 3 uM measured after 48 hrs by Annexin V-FITC/propidium iodide staining based flow cytometry relative to control; type: functional
Summary of the method: (§6)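 C4-2 or PC-3 cells were treated with 3 μM compound or DMSO for 48 h, harvested, washed, and stained with annexin V-FITC and propidium iodide. Apoptosis was analysed by flow cytometry with excitation at 488 […]; three independent experiments.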

[26] = test system: PC-3; test: Induction of apoptosis in human PC3 cells at 3 uM measured after 48 hrs by Annexin V-FITC/propidium iodide staining based flow cytometry relative to control; type: functional; summary of the method: as §6
[27] = species: Homo sapiens; test: Inhibition of p53-large T antigen (unknown origin) dimerization assessed as reduction in SEAP reporter expression measured after 24 hrs by mammalian two hybrid assay; summary of the method: as §5
[28] = Toxicity in NSG mouse xenografted in human PC3 cells assessed as effect on body weight at 100 mg/kg, po administered via gavage every other day for 10 times and measured every 2 days during compound dosing; type: organism-based, PC-3; details: in vivo, 48 h; summary of the method: as §3
[29] = molecular target: Baculoviral IAP repeat-containing protein 5 (Homo sapiens) (UniProt O15392); test: In vivo inhibition of survivin in NSG mouse xenografted in human PC3 cells assessed as reduction in survivin expression at 100 mg/kg, po administered via gavage every other day for 10 times and measured post last dose by immunofluorescence analysis; type: functional, organism-based; details: PC-3; summary of the method: as §3
[30] = Solubility of the compound in corn oil; type: physicochemical
[31] = molecular target: Baculoviral IAP repeat-containing protein 5 (Homo sapiens) (UniProt O15392); test: In vivo inhibition of survivin in NSG mouse xenografted in human PC3 cells assessed as reduction in survivin expression at 100 mg/kg, po administered via gavage every other day for 10 times and measured post last dose by Western blot analysis; type: functional, organism-based; details: PC-3; summary of the method: as §3
[32] = Toxicity in NSG mouse xenografted in human PC3 cells assessed as effect on heart weight at 100 mg/kg, po administered via gavage every other day for 10 times and measured post last dose; type: organism-based, PC-3; details: in vivo; summary of the method: as §3
[33] = test system: PC-3; test: Down regulation of CIAP2 expression in human PC3 cells by Western blot analysis; type: functional, cell-based
[34] = test system: PC-3; test: Antitumor activity against human PC3 cells xenografted in NSG mouse assessed as change in tumor color at 100 mg/kg, po administered via gavage every other day for 10 times and measured post last dose; type: functional, organism-based; summary of the method: as §3
[35] = Toxicity in NSG mouse xenografted in human PC3 cells assessed as effect on lung weight at 100 mg/kg, po administered via gavage every other day for 10 times and measured post last dose; type: organism-based, PC-3; details: in vivo; summary of the method: as §3

With O=C(Nc1nc2ccccc2nc1Nc1ccc(F)cc1)c1ccc2c(c1)OCO2 the IC50 [1] was 14.3 µM and the IC50 [2] was 20.7 µM.
Compound O=C1N=c2ccc(Nc3nc4nonc4nc3N/N=C/c3ccccc3OCc3ccc(Cl)cc3Cl)cc2=N1 has an IC50 [3] of 60.3 µM.
Compound Cc1cccc(Nc2nc3nonc3nc2N/N=C/c2ccc(-c3ccc(Cl)c([N+](=O)[O-])c3)o2)c1C has an IC50 [3] of 7.2 µM.
With Cc1cccc(Nc2nc3ccccc3nc2Nc2cccc(C)c2C)c1C the IC50 [1] was 17.6 µM and the IC50 [2] was 24.8 µM.
O=C(Nc1nc2ccccc2nc1Nc1ccc(F)cc1)c1ccccc1 showed an IC50 [1] of 12.7 µM and an IC50 [2] of 19.7 µM.
Compound CCOC(=O)c1ccc(Nc2nc3nonc3nc2N/N=C/c2c[nH]nc2-c2ccccc2)cc1 has an IC50 [3] of 3.5 µM.
Compound Cc1cccc(Nc2nc3nonc3nc2N/N=C/c2ccc(-c3cccc(C(=O)O)c3)o2)c1C has an IC50 [1] of 9.1 µM and an IC50 [2] of 8.1 µM.
With Cc1cccc(Nc2nc3nonc3nc2N/N=C/c2cc3c(cc2[N+](=O)[O-])OCO3)c1C the IC50 [3] was 2.6 µM.
With Cc1ccc(-c2ccc(/C=N/Nc3nc4nonc4nc3Nc3ccc(Br)cc3)o2)cc1Cl the IC50 [3] was 3.3 µM.
Compound CC(C)(C)c1ccc(Nc2nc3ccccc3nc2Nc2ccc(C(C)(C)C)cc2)cc1 has an IC50 [1] of 18.6 µM and an IC50 [2] of 18.2 µM.
For Fc1ccc(Nc2nc3ccccc3nc2Nc2ccc(F)cc2)cc1, the Activity [4] was “inactive”, the IC50 [5] was 2 µM and the Activity [6] was “Dose-dependent effect”. The Activity [7] was “Non-Toxic”, the IC50 [1] was 3.1 µM and the Activity [8] was “Active”. For the same compound, the IC50 [9] was 7 µM, the Activity [10] was “Active” and the Activity [11] was “inactive”. The Activity [12] was “Active”, the Activity [13] was “Non-Toxic” and the inhibition [14] was “inactive”. For the same compound, the Activity [15] was “inactive”, the Activity [16] was “Non-Toxic” and the Activity [17] was “Non-Toxic”. For the same compound, the Activity [18] was “inactive”, the inhibition [19] was “inactive” and the IC50 [2] was 4.8 µM. The Activity [20] was “inactive”, the T1/2 [21] was 25 min and the Activity [22] was “Dose-dependent effect”. The T1/2 [23] was 50 min, the Activity [24] was “Active” and the Activity [25] was 48%. For the same compound, the Activity [26] was 39%, the inhibition [27] was “inactive” and the Activity [28] was “Non-Toxic”. The inhibition [29] was “Active”, the solubility [30] was “Soluble” and the inhibition [31] was “Active”. The Activity [32] was “Non-Toxic”, the Activity [33] was “inactive” and the Activity [34] was “Active”. The Activity [35] was “Non-Toxic”.
